Hits are enriched below; roughly 1.6% of the tested compounds scored in any of these assays.
PvdQ inh: blocks Pseudomonas aeruginosa PvdQ acylase activity. purified PvdQ acylase, fluorescence plate reader. inhibition, % at 10 µM. 0.063% of 340,000 active; in the data active = inhibition above about 30%, passing the limit was not always enough; inconclusive = no clear call, values can overlap the other calls
RAD54 branch: inhibitors of human RAD54 branch migration | Q92698 | 0.14% of 360,000 active | inhibition, % at 10.4 µM | RAD54 Holliday junction branch migration, FAM/BHQ fluorescence;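 active = mean normalized replicate activity at least 40 and at least half of replicates scoring 40 or more; inconclusive = only one of the two criteria met; inactive = mean below 40 and under half of replicates reaching 40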;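 note: inhibitors cause a drop in the FAM fluorescence signal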
dFosB act-1: mouse delta FosB homodimer activation; P13346; purified delta FosB, TAMRA-CDK5 oligo fluorescence polarization; percent of positive-control signal above neutral wells; activation, % at 25 µM; 0.99% of 340,000 active; AID 493131;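 active = mean activation above about 17%, with every replicate also reaching it, limit read from the data, passing the limit was not always enough; inconclusive = only one of the two conditions met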
Target sequence (P13346 whole entry, looked up): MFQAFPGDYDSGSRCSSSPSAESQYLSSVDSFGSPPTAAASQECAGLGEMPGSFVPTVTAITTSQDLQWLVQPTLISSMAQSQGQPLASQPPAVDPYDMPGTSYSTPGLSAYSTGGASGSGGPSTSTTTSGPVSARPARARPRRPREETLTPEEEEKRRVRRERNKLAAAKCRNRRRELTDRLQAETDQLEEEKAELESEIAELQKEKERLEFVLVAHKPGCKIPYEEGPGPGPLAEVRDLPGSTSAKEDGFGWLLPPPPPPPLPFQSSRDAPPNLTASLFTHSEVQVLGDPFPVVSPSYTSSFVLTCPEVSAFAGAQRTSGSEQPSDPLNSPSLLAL
SR-BI HDL uptake: mouse SR-BI HDL lipid transfer inhibition | Q61009 | ldlA[mSR-BI] CHO cells, DiI-HDL uptake fluorescence, 3 h | inhibition, % at 12.5 µM | 0.96% of 320,000 active;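 active = mean replicate inhibition of at least 70% and a set share of replicates each scoring 70 or more; inconclusive = meets just one of the two criteria; inactive = fails both criteria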
SR-BI DiI-HDL act: activators of SR-BI mediated HDL lipid uptake | CHO ldlA[mSR-BI] cells, DiI-HDL uptake fluorescence, 3 h; 100 = double the neutral-control signal | activation, % at 12.5 µM | 0.096% of 320,000 active | AID 504775;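 active = mean replicate activation of at least 60% and every replicate at or above 60%; inconclusive = mean or all-replicate condition met, but not both; inactive = mean below 60% and not all replicates reaching 60%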
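System: LDL receptor-deficient CHO ldlA cells overexpressing murine SR-BI | Timing: 3 h uptake period with compound, 37 °C | Medium: HEPES-buffered (25 mM, pH 7.4) F12 plus 0.5% BSA | Dosing: Single-point compound dose | Signal: Bottom-read fluorescence, 550/595 nm | Read-out: Retained DiI signal reflecting DiI-HDL uptake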
S100A4 MyoIIA: blocks human S100A4 binding to myosin IIA peptide. S100A4/TAMRA-MyoIIA peptide fluorescence polarization. 0.14% of 360,000 active. inhibition, % at 10.7 µM. AID 652163. P26447;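 active = mean inhibition of at least 70% across replicates, with every replicate also reaching that level; inconclusive = mean inhibition reaches 70% but some replicates fall short; inactive = mean inhibition below 70%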
Target sequence (P26447 whole entry, looked up): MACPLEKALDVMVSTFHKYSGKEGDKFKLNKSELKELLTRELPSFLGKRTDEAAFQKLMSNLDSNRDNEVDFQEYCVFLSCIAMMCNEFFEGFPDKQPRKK
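Material: S100A4 monomer protein / Buffer or medium: 50 mM HEPES pH 7.2, 10 mM CaCl2, 100 mM KCl / Times: 5 min incubation before reading / Benchmarks: neutral control DMSO, positive control TFP / Reagent: labelled myosin peptide probe, 5 nM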
dFosB act-2: activators of mouse delta FosB homodimer DNA binding; shares compounds with dFosB act-1; 2,400 tested, under 10 active; activation, % at 24.9 µM; purified delta FosB, TAMRA-CDK5 oligo fluorescence polarization; normalised: neutral wells 0, positive control 100;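 active = highest replicate activation at or above 34% and every replicate reaching that threshold; inconclusive = meets only one of the two criteria; inactive = meets neither criterion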;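 note: higher polarization means more probe DNA bound by delta FosB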
A number is an active result.

For Cc1ccc(NC(=O)Cn2nnc(C(=O)NCc3ccc(Cl)cc3)c2N)cc1F the results were PvdQ inh inactive, RAD54 branch inactive, dFosB act-1 77, SR-BI HDL uptake inactive, SR-BI DiI-HDL act inactive, S100A4 MyoIIA inactive and dFosB act-2 inactive.
Screening O=C(NNC(=S)NC(=O)c1ccco1)c1ccc(NC(=O)c2ccccc2)cc1 returned PvdQ inh inactive, dFosB act-1 inactive, SR-BI HDL uptake inactive, SR-BI DiI-HDL act inactive and S100A4 MyoIIA inactive.
For Cn1ncc2c(Nc3ccc(O)cc3)nc(Cl)nc21 the results were PvdQ inh inactive, RAD54 branch inactive, dFosB act-1 inactive, SR-BI HDL uptake inactive, SR-BI DiI-HDL act inactive and S100A4 MyoIIA inactive.
`O=C(NNC(=O)c1ccccc1OCc1ccccc1)c1ccccc1F` gave PvdQ inh inactive, RAD54 branch inactive, dFosB act-1 inactive, SR-BI HDL uptake inactive, SR-BI DiI-HDL act inactive and S100A4 MyoIIA inactive.
`O=C(CSc1nc(-c2ccccc2)cc(C(F)(F)F)n1)NCc1cccs1` gave PvdQ inh inactive, dFosB act-1 27, SR-BI HDL uptake inactive, SR-BI DiI-HDL act inactive and dFosB act-2 inactive.
Cn1c(-c2ccsc2)c(-c2cccs2)c2cc(-c3ccc4[nH]ccc4c3)ccc21 was read as PvdQ inh inactive, RAD54 branch inactive, dFosB act-1 inactive, SR-BI HDL uptake inactive, SR-BI DiI-HDL act inactive and S100A4 MyoIIA inactive.
`Cn1ncc2c(Nc3cccc(Cl)c3)nc(Nc3cccc(Cl)c3)nc21` gave PvdQ inh inactive, RAD54 branch inactive, dFosB act-1 31, SR-BI HDL uptake inactive, SR-BI DiI-HDL act inactive, S100A4 MyoIIA inactive and dFosB act-2 inactive.
For NC(=O)c1nsc(C(=O)N(c2ccccc2F)C(C(=O)NCc2ccc(F)cc2)c2ccc(O)cc2)c1N (stereo unspecified) the results were PvdQ inh inactive, RAD54 branch inactive, dFosB act-1 43.6, SR-BI HDL uptake inactive, SR-BI DiI-HDL act inactive, S100A4 MyoIIA inactive and dFosB act-2 inactive.
For COc1cccc(CNC(=O)CCCn2c(=S)[nH]c3cc4c(cc3c2=O)OCO4)c1 the results were PvdQ inh inactive, RAD54 branch inactive, dFosB act-1 32, SR-BI HDL uptake inactive, SR-BI DiI-HDL act inactive, S100A4 MyoIIA inactive and dFosB act-2 inactive.
COc1ccc(NC(=O)Nc2ccc3c(c2)C(=O)N([C@H](C)CO)C[C@H](C)[C@H](CN(C)C(=O)CCCN(C)C)OCCCC[C@@H](C)O3)cc1 was read as RAD54 branch inactive and S100A4 MyoIIA inactive.
For COc1ccc(-c2noc(CCC(=O)NCc3cc(Br)ccc3OC)n2)cc1 the results were PvdQ inh inactive, RAD54 branch inactive, dFosB act-1 inactive, SR-BI HDL uptake inactive and SR-BI DiI-HDL act inactive.
Screening CC(=O)N[C@H]1C=C[C@H](CC(=O)NCC2CCCCC2)O[C@H]1CO returned RAD54 branch inactive and S100A4 MyoIIA inactive.
Screening Cc1cc(C)c2oc(C(=O)Nc3ccc(S(=O)(=O)N4CCC(C)CC4)cc3)cc(=O)c2c1 returned PvdQ inh inactive, dFosB act-1 23, SR-BI HDL uptake inactive, SR-BI DiI-HDL act inactive, S100A4 MyoIIA inactive and dFosB act-2 inactive.
For CCOc1ccc(C(C(=O)NCC2CCCO2)N(Cc2cccs2)C(=O)c2snc(C(N)=O)c2N)cc1 (stereo unspecified) the results were PvdQ inh inactive, RAD54 branch inactive, dFosB act-1 20.5, SR-BI HDL uptake inactive, SR-BI DiI-HDL act inactive, S100A4 MyoIIA inactive and dFosB act-2 inactive.
For O=C(CSc1n[nH]c(-c2ccc(S(=O)(=O)N3CCCCC3)cc2)n1)Nc1nccs1 the results were PvdQ inh inactive, dFosB act-1 63.6, SR-BI HDL uptake inactive, SR-BI DiI-HDL act inactive and dFosB act-2 inactive.
`COc1ccc(-n2nc(C(=O)NCC(=O)Nc3cc(OC)c(OC)c(OC)c3)c3ccccc3c2=O)cc1OC` gave PvdQ inh inactive, RAD54 branch inactive, dFosB act-1 24, S100A4 MyoIIA inactive and dFosB act-2 inactive.
O=C(Nc1nc(-c2ccc(Cl)s2)cs1)c1ccco1 was read as PvdQ inh inactive, dFosB act-1 inactive, SR-BI HDL uptake inactive, SR-BI DiI-HDL act inactive and S100A4 MyoIIA inactive.
